Values after ≈ are worked out from the molar mass of the structure shown.
Assays:
Format in all cases: functional
[1] = system: Human betaherpesvirus 5; assay: The minimum inhibitory concentration was measured on HEL cells against Cytomegalovirus virus (AD-169 strain)
Method in brief: (§1)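 Antiviral endpoint was the concentration reducing virus plaque formation by 50% in HEL cell cultures. Values are means of two to six independent determinations.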

[2] = system: Human alphaherpesvirus 3; assay: The minimum inhibitory concentration was measured on HEL cells against Varicella zoster virus (OKA strain); conditions: Human alphaherpesvirus 3, oka; method in brief: as §1
[3] = system: Human alphaherpesvirus 1; assay: The minimum inhibitory concentration was measured on E6SM cells against TK+/TK-Herpes simplex virus type 1 (VMW1837 strain)
Method in brief: (§2)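 Antiviral endpoint was the concentration reducing virus-induced cytopathicity by 50% in […] cell cultures. Values are means of two to six independent determinations.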

[4] = system: Human alphaherpesvirus 1; assay: The minimum inhibitory concentration was measured on E6SM cells against TK-Herpes simplex virus type 1 (B2006 strain); method in brief: as §2
[5] = The minimum inhibitory concentration was measured against Herpes simplex virus type 1 (KOS strain) on E6SM cells; conditions: Human alphaherpesvirus 1; method in brief: as §2
[6] = The minimum inhibitory concentration was measured on E6SM cells against Herpes simplex virus type 1 (McIntyre strain); conditions: Human alphaherpesvirus 1; method in brief: as §2
[7] = system: E6SM; assay: The minimum inhibitory concentration was measured on E6SM cells for morphological alteration; conditions: Homo sapiens
Method in brief: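 In uninfected E6SM cells, the value is the concentration giving a microscopically detectable change in normal cell morphology. Values are means of two to six independent determinations.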

[8] = system: Human alphaherpesvirus 3; assay: The minimum inhibitory concentration was measured on HEL cells against TK-Varicella zoster virus (YS-R strain); conditions: Human alphaherpesvirus 3, ys-r; method in brief: as §1
[9] = system: Human alphaherpesvirus 1; assay: The minimum inhibitory concentration was measured on E6SM cells against Herpes simplex virus type 1 (F strain); method in brief: as §2
[10] = system: HEL; assay: The […] was measured on HEL cells in cell growth; conditions: Homo sapiens
[11] = system: Vaccinia virus; assay: The minimum inhibitory concentration was measured on E6SM cells against Vaccinia virus; conditions: Orthopoxvirus vaccinia; method in brief: as §2
[12] = system: Human alphaherpesvirus 3; assay: The minimum inhibitory concentration was measured on HEL cells against Varicella zoster virus (YS strain); method in brief: as §1
[13] = system: Cytomegalovirus; assay: The minimum inhibitory concentration was measured on HEL cells against Cytomegalovirus virus (Davis strain); conditions: Human betaherpesvirus 5; method in brief: as §1
[14] = system: Human alphaherpesvirus 3; assay: The minimum inhibitory concentration was measured on HEL cells against TK-Varicella zoster virus (07/1 strain); method in brief: as §1
[15] = system: HEL; assay: The minimum inhibitory concentration was measured on HEL cells against Cytomegalovirus virus (Davis strain); (<400>100); conditions: Homo sapiens; method in brief: as §1
[16] = system: HEL; assay: The minimum inhibitory concentration was measured on HEL cells against Cytomegalovirus virus (AD-169 strain); (<400>100); conditions: Homo sapiens; method in brief: as §1
[17] = system: HEL; assay: The minimum inhibitory concentration was measured on HEL cells against TK-Varicella zoster virus (YS-R strain); (<400>100); conditions: Homo sapiens; method in brief: as §1

| SMILES | MIC [1] | MIC [2] | MIC [3] | MIC [4] | MIC [5] | MIC [6] | MIC [7] | MIC [8] | MIC [9] | MIC [10] | MIC [11] | MIC [12] | MIC [13] | MIC [14] | MIC [15] | MIC [16] | MIC [17] |
| --- | --- | --- | --- | --- | --- | --- | --- | --- | --- | --- | --- | --- | --- | --- | --- | --- | --- |
| OCC(CO)OCN1CNc2c1nc1nc(-c3ccc(-c4ccccc4)cc3)cn1c2O | > 50 µg/mL | 10 µg/mL (≈ 23.1 µM) | 2.7 µg/mL (≈ 6.23 µM) | > 60 µg/mL | 0.02 µg/mL (≈ 0.0461 µM) | 0.001 µg/mL (≈ 0.00231 µM) | > 85 µg/mL | 20 µg/mL (≈ 46.1 µM) | 0.01 µg/mL (≈ 0.0231 µM) | > 200 µg/mL | > 70 µg/mL | > 50 µg/mL | > 50 µg/mL | 25 µg/mL (≈ 57.7 µM) |  |  |  |
| OCCOCN1CNc2c1nc1nc(-c3ccc(-c4ccccc4)cc3)cn1c2O |  | 65 µg/mL (≈ 161 µM) | > 55 µg/mL |  | 1.3 µg/mL (≈ 3.22 µM) | 0.7 µg/mL (≈ 1.74 µM) | ≥ 70 µg/mL |  | 2 µg/mL (≈ 4.96 µM) | > 200 µg/mL | > 70 µg/mL | 40 µg/mL (≈ 99.1 µM) |  | 100 µg/mL (≈ 248 µM) | > 100 µg/mL | > 100 µg/mL | > 100 µg/mL |
| Cc1cn2c(O)c3c(nc2n1)N(COCCO)CN3 | > 50 µg/mL | 4.6 µg/mL (≈ 17.3 µM) | 40 µg/mL (≈ 151 µM) | 127 µg/mL (≈ 479 µM) | 0.8 µg/mL (≈ 3.02 µM) | 1 µg/mL (≈ 3.77 µM) | > 190 µg/mL | 70 µg/mL (≈ 264 µM) | 0.58 µg/mL (≈ 2.19 µM) | > 200 µg/mL | > 190 µg/mL | 9.4 µg/mL (≈ 35.4 µM) | > 50 µg/mL | > 50 µg/mL |  |  |  |
| Nc1nc2c(ncn2COCCO)c(=O)[nH]1 [ACYCLOVIR] | 13.2 µg/mL (≈ 58.6 µM) | 0.18 µg/mL (≈ 0.799 µM) | 5 µg/mL (≈ 22.2 µM) | 70 µg/mL (≈ 311 µM) | 0.02 µg/mL (≈ 0.0888 µM) | 0.07 µg/mL (≈ 0.311 µM) | 350 µg/mL (≈ 1550 µM) | 4.7 µg/mL (≈ 20.9 µM) | 0.004 µg/mL (≈ 0.0178 µM) | > 200 µg/mL | > 180 µg/mL | 0.38 µg/mL (≈ 1.69 µM) |  | 13.7 µg/mL (≈ 60.8 µM) |  |  |  |
| O=c1[nH]c(=O)n([C@H]2C[C@H](O)[C@@H](CO)O2)cc1/C=C/Br [BRIVUDINE] | > 20 µg/mL | 0.005 µg/mL (≈ 0.015 µM) | 52 µg/mL (≈ 156 µM) | 15 µg/mL (≈ 45 µM) | 0.003 µg/mL (≈ 0.00901 µM) | 0.006 µg/mL (≈ 0.018 µM) | > 350 µg/mL | 20 µg/mL (≈ 60 µM) | 0.005 µg/mL (≈ 0.015 µM) | 60 µg/mL (≈ 180 µM) | 0.22 µg/mL (≈ 0.66 µM) | 0.003 µg/mL (≈ 0.00901 µM) | > 20 µg/mL | 17.5 µg/mL (≈ 52.5 µM) |  |  |  |
| Nc1nc2c(ncn2COC(CO)CO)c(=O)[nH]1 [GANCICLOVIR] | 1.5 µg/mL (≈ 5.88 µM) | 0.5 µg/mL (≈ 1.96 µM) | 0.08 µg/mL (≈ 0.313 µM) | 4.5 µg/mL (≈ 17.6 µM) | 0.003 µg/mL (≈ 0.0118 µM) | 0.004 µg/mL (≈ 0.0157 µM) | > 270 µg/mL | 1.4 µg/mL (≈ 5.49 µM) | 0.004 µg/mL (≈ 0.0157 µM) | > 200 µg/mL | > 80 µg/mL | 1.4 µg/mL (≈ 5.49 µM) | 0.9 µg/mL (≈ 3.53 µM) | 1.5 µg/mL (≈ 5.88 µM) |  |  |  |
| O=c1[nH]c(=O)n([C@H]2C[C@H](O)[C@@H](CO)O2)cc1I [IDOXURIDINE] |  |  | 20 µg/mL (≈ 56.5 µM) |  | 20 µg/mL (≈ 56.5 µM) | 4 µg/mL (≈ 11.3 µM) | ≥ 400 µg/mL |  | 7 µg/mL (≈ 19.8 µM) |  | > 20 µg/mL |  |  |  |  |  |  |
| NC(=O)c1ncn([C@@H]2O[C@H](CO)[C@@H](O)[C@H]2O)n1 [RIBAVIRIN] |  |  | 115 µg/mL (≈ 471 µM) | 53 µg/mL (≈ 217 µM) | 46 µg/mL (≈ 188 µM) | 16 µg/mL (≈ 65.5 µM) | 400 µg/mL (≈ 1640 µM) |  | 23 µg/mL (≈ 94.2 µM) |  | 28 µg/mL (≈ 115 µM) |  |  |  |  |  |  |

— ChEMBL document CHEMBL1127471, “Tricyclic analogues of acyclovir and ganciclovir. Influence of substituents in the heterocyclic moiety on the antiviral activity” (1994)
